From ChEMBL document CHEMBL1126026, “Synthesis and biological activity of new dimers in the 7H-pyrido[4,3-c] carbazole antitumor series” (1992)
Calls of active or inactive are those of the source. The rule behind the calls is not given here.

Tests used:
Mus musculus [1] = species on record: Mus musculus; test: Increase in life span, expressed as treated by control was determined in DBA2 mice inoculated with L1210 cells; format: functional
Procedure, shortened: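 DBA2 mice inoculated with 10⁵ L1210 leukemia cells and treated with compound. Read-out was increase in life span as T/C × 100, the mean % survival of treated over control animals. Significance was tested by Student's test. Optimal dose in mg/kg was the dose that most extended the life time of treated mice.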

Mus musculus [2] = species on record: Mus musculus; test: Maximal tolerated dose against DBA2 mice inoculated with L1210 cells was determined; format: functional
L1210 [3] = test: Dose required to inhibit growth of L1210 cells after 24-h exposure to the compound; format: functional; conditions: Mus musculus, L1210, 24 h; read-out: ED50 (the source's name)
Procedure, shortened: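 Exponentially growing L1210 cells were exposed to a range of drug concentrations for 24 h. The dose giving 50% growth inhibition was determined.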

L1210 [4] = test: Dose required to inhibit the cloning efficacy of L1210 cells to a factor of 0.37 after 24-h exposure to the compound; format: functional, Mus musculus
Procedure, shortened: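 Exponentially growing L1210 cells were exposed to a range of drug concentrations for 24 h, then assessed by cloning. The dose reducing cloning efficiency to a factor of 0.37 was determined.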

Mus musculus [5] = species on record: Mus musculus; test: Optimal dose required against DBA2 mice inoculated with L1210 cells; format: functional
Procedure, shortened: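 DBA2 mice were inoculated with 10⁵ L1210 cells. The optimal dose (mg/kg) was the dose giving the greatest increase in life time of treated mice relative to controls.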

Mus musculus [6] = species on record: Mus musculus; test: Increase in life span, expressed as treated by control was determined in DBA2 mice inoculated with L1210 cells; NM denotes not measurable due to weak solubility; format: functional, organism-based
Procedure, shortened: (§1)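 DBA2 mice were inoculated with 10⁵ L1210 cells and treated. Increase in life span was reported as mean survival of treated over control × 100. Significance was assessed by Student's test.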

Nucleic Acid = test: Affinity constant against calf thymus DNA; NM denotes not measurable due to weak solubility; format: nucleic-acid assay; conditions: Bos taurus
Procedure, shortened: (§2)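 Fluorescence competition assay with ethidium dimer at 25 °C in 0.1 M Tris-HCl, 0.1 M NaCl buffer, pH 7.4. Calf thymus DNA (1.6 × 10⁻⁶ M base pairs) was equilibrated with ethidium dimer for 24 h, then measured with varied drug concentrations. Excitation was 540 nm and emission 610 nm. Bound dye per base pair was derived by the Gaugain method. Ka was fitted from computed versus experimental displacement curves.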

Calf thymus DNA = test: Affinity constant for calf thymus DNA; format: nucleic-acid assay; conditions: Bos taurus; procedure, shortened: as §2
Mus musculus [7] = species on record: Mus musculus; test: Increase in life span, expressed as treated by control was determined in DBA2 mice inoculated with L1210 cells; NS denotes not significant; format: functional, organism-based; procedure, shortened: as §1

Row | Structure (SMILES) | T/C (Mus musculus [1]) [%] | MTD (Mus musculus [2]) [mg/kg] | EC50 (L1210 [3]) [nM] | ED37 (L1210 [4]) [µM] | OD (Mus musculus [5]) [mg/kg] | T/C (Mus musculus [6]) | Ka (Nucleic Acid) | Ka (Calf thymus DNA) [M⁻¹] | T/C (Mus musculus [7])
1 | COc1ccc2[nH]c3ccc4cc[n+](CCN5CCC(C6CCN(CC[n+]7ccc8ccc9[nH]c%10ccc(OC)cc%10c9c8c7)CC6)CC5)cc4c3c2c1.[Cl-].[Cl-] [DITERCALINIUM CHLORIDE] | 182 | 10 | 190 | 0.024 | 10 |  |  |  | 
2 | COc1ccc2[nH]c3c(CNC(=O)[C@@H](N)CCC(=O)O)cc4cc[n+](CCN5CCC(C6CCN(CC[n+]7ccc8cc(CNC(=O)[C@@H](N)CCC(=O)O)c9[nH]c%10ccc(OC)cc%10c9c8c7)CC6)CC5)cc4c3c2c1.CS(=O)(=O)O.CS(=O)(=O)O.CS(=O)(=O)[O-].CS(=O)(=O)[O-] |  |  | 460 | >0.58 |  | Not measurable | Not measurable |  | 
3 | COc1ccc2[nH]c3c(C(=O)O)cc4cc[n+](CCN5CCC(C6CCN(CC[n+]7ccc8cc(C(=O)O)c9[nH]c%10ccc(OC)cc%10c9c8c7)CC6)CC5)cc4c3c2c1.CS(=O)(=O)O.CS(=O)(=O)O.CS(=O)(=O)[O-].CS(=O)(=O)[O-] |  |  | > 800 | >0.8 |  | Not measurable |  | 250000 | 
4 | COc1ccc2[nH]c3ccc4cc[n+](CCN5CCC(C6CCN(CC[n+]7ccc8ccc9[nH]c%10ccc(OC)cc%10c9c8c7)CC6)CC5)cc4c3c2c1.CS(=O)(=O)O.CS(=O)(=O)O.CS(=O)(=O)[O-].CS(=O)(=O)[O-] | 182 | 10 |  | 0.02 | 10 |  |  |  | 
5 | COc1ccc2[nH]c3c(CNC(=O)[C@]4(O)O[C@H](CO)[C@H](O)[C@H]4O)cc4cc[n+](CCN5CCC(C6CCN(CC[n+]7ccc8cc(CNC(=O)[C@]9(O)O[C@H](CO)[C@H](O)[C@H]9O)c9[nH]c%10ccc(OC)cc%10c9c8c7)CC6)CC5)cc4c3c2c1 |  |  | 2150 |  |  |  |  | 3e+06 | 
6 | COc1ccc2[nH]c3c(CN)cc4cc[n+](CCN5CCC(C6CCN(CC[n+]7ccc8cc(CN)c9[nH]c%10ccc(OC)cc%10c9c8c7)CC6)CC5)cc4c3c2c1.CS(=O)(=O)O.CS(=O)(=O)O.CS(=O)(=O)[O-].CS(=O)(=O)[O-] |  | 20 | 57 | 0.066 | 10 |  |  | 2e+07 | inactive
7 | COc1ccc2[nH]c3c(C(=O)NCCN4CCC(C5CCN(CCNC(=O)c6cc7ccncc7c7c6[nH]c6ccc(OC)cc67)CC5)CC4)cc4ccncc4c3c2c1 |  | 10 | 11000 | 30 | 10 |  |  | 2e+08 | inactive
8 | COc1ccc2[nH]c3c(C)cc4cc[n+](CCN5CCC(C6CCN(CC[n+]7ccc8cc(C)c9[nH]c%10ccc(OC)cc%10c9c8c7)CC6)CC5)cc4c3c2c1.CS(=O)(=O)O.CS(=O)(=O)O.CS(=O)(=O)[O-].CS(=O)(=O)[O-] | 172 | 11 | 370 | 0.1 | 7 |  |  | 5e+08 | 
9 | COc1ccc2c(c1)c1c3cnccc3ccc1n2CCN1CCC(C2CCN(CCn3c4ccc(OC)cc4c4c5cnccc5ccc43)CC2)CC1.CS(=O)(=O)O.CS(=O)(=O)O |  | 10 | 600 |  | 10 |  |  | 1e+07 | inactive
10 | COc1ccc2c(c1)c1c3c[n+](C)ccc3ccc1n2CCN1CCC(C2CCN(CCn3c4ccc(OC)cc4c4c5c[n+](C)ccc5ccc43)CC2)CC1.CS(=O)(=O)O.CS(=O)(=O)O.CS(=O)(=O)[O-].CS(=O)(=O)[O-] | 134 | 5 | 900 |  | 5 |  |  | > 1e+09 | 
11 | COc1ccc2[nH]c3ccc4cc[n+](CCN5CCC(C6CCN(CC[n+]7ccc8ccc9[nH]c%10ccc(OC)cc%10c9c8c7)CC6)CC5)cc4c3c2c1 |  |  |  |  |  |  |  | 1e+07 | 
12 | COc1ccc2c(c1)c1c3c(ccc1n2C)CCN(CCN1CCC(C2CCN(CCN4CCc5ccc6c(c5C4)c4cc(OC)ccc4n6C)CC2)CC1)C3.CS(=O)(=O)O.CS(=O)(=O)O |  | 10 | 660 | 0.6 | 10 |  |  | 4e+07 | inactive
